This is an account of results in PubChem BioAssay.

A short description of assay [1]: S. cerevisiae growth inhibition in permissive medium (OD615), pilot counter-assay for S. cerevisiae lifespan shortening project, permissive growth control (AID 705;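 active = growth inhibition above 25% in both replicates, a cutoff set 3 SD above the mean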). As to conditions: OD615, 24 h, at 10 µM, stronger effect = higher value. In short, it runs like this:
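assay system = Saccharomyces cerevisiae strain carrying genetically modified DeaD replicative-lifespan system | technique = absorbance (optical density) at 615 nm | buffer or medium = permissive raffinose/galactose medium | timing = cells pre-grown 4 h, then 24 h compound exposure, 30 °C humidified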

The nature of assay [2]: S. cerevisiae growth inhibition in restrictive medium, OD615, pilot screen, restrictive growth control, yeast lifespan reduction project (AID 706;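 active = growth inhibition above a set limit, 3 SD over mean compound inhibition, in both replicates, cut at about 43% in these data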;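 also: modified DeaD lifespan yeast strain shifted to restrictive glucose medium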). As to conditions: OD615, 48 h, at 10 µM, stronger effect = higher value. The gist of the method: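 System: modified S. cerevisiae. Buffer or medium: CSMM-D glucose medium. Incubation: 4 h pre-growth plus 48 h compound exposure, 30 °C. Detection: absorbance (optical density) measured at 615 nm.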

The nature of assay [3]: doxorubicin toxicity protection in MRP-1 cells – H69AR cells, CellTiter-Glo, duplicate, MRP-1 activator project, pilot screen (AID 807;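 active = viability increase at or above a cutoff of the median across tested compounds plus 3 SD, cut at about 8.5% in these data, passing the limit was not always enough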;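 also: compound pretreatment 18-22 h then 72 h combined with doxorubicin; 0% = doxorubicin alone and 100% = vehicle without doxorubicin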). The settings on record: H69AR viability with doxorubicin, CellTiter-Glo luminescence; at 10 µM; stronger effect = higher value.
A short description of assay [4]: viability of HCT116 without oncogenic beta-catenin – human colon tumor cells, pilot screen (AID 823;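 active = cell viability at or below a set limit in both duplicate runs, the limit being the all-compound median minus 4 SD, cut at about 23% in these data, passing the limit was not always enough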;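 also: 0% = wells killed by 20 µM Hyamine and 100% = untreated DMSO cell wells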). The settings on record: HCT116 beta-catenin knockout viability, CellTiter-Glo, 60 h; at 10 µM; stronger effect = lower value. On the technique in general: ATP-based viability assays read luminescence as a measure of living cells.
A short description of assay [5]: viability of PTEN-null HCT116 cells – cell-based, HCT116 clonal line, CellTiter-Glo, pilot screen (AID 824;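 active = viability at or below 27.92% in each of two runs, the all-compound median minus 4 SD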;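 also: 0% = 20 µM Hyamine control and 100% = vehicle cell control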). The settings on record: HCT116 PTEN-deleted viability, 60 h, at 10 µM, stronger effect = lower value.
The nature of assay [6]: RAM pathway blockade in budding yeast – dse1pr::URA3 reporter, 5-FOA selection, pilot screen (AID 869;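 active = inhibition over a set limit, the all-compound mean plus 3 SD, in both replicate runs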;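 also: 0% = DMSO wells with no growth and 100% = 10 µM 1-NA-PP1 with full growth; RAM network block rescues cells from 5-FOA so hits raise OD615 growth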). The settings on record: S. cerevisiae dse1pr::URA3 5-FOA growth, OD615, 2 d; at 10 µM; stronger effect = higher value; strain carries analog-sensitive mutant Cbk1 kinase.
Assay [7] can be described thus: RAM signaling pathway blockade in yeast – S. cerevisiae, Pdr1DBD-CYC8 efflux-inhibited sensitized strain, primary screen (AID 1298).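 Also: 0% = DMSO untreated cells without growth and 100% = 10 µM 1-NA-PP1 full growth; higher means more yeast growth rescued from 5-FOA killing.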 As to conditions: S. cerevisiae cbk1-as DSE1-URA3 strain, 5-FOA growth OD615, 2 d; at 50 µM; stronger effect = higher value.

Unmarked numbers belong to inactive results. Records with an inconclusive call do not appear. The source made the active and inactive calls.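 The calls were made as follows, unless noted: active = RAM network inhibition above 8.4% in each of two replicates, 3 SD over the compound average; inconclusive = above 8.4% inhibition in only one replicate; inactive = 8.4% inhibition or less in each replicate.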

In general, viability refers to a read-out of living cells in per cent, often relative to untreated cells. By inhibition is commonly meant the drop in the measured response relative to a control, in per cent. Consider `Cn1ccnc1SCc1cn2cc(Br)ccc2n1`, for which the growth inhibition was 2.79% in assay [1] and 22.2% in assay [2]. In addition, the viability increase in assay [3] was -3.12%. For the same molecule, the viability in assay [4] is 91.8%; in assay [5] it was 84.7%. For the same molecule, in assay [6], the inhibition was 1.51%. Also, the RAM network inhibition in assay [7] is 4.08%.

In the case of `Cc1ccc(C(=O)NCc2ccc3c(c2)OCO3)cc1N1CCCC1=O`, the results for the growth inhibition in assay [1] and in assay [2] were 5.69% and 4.36%, respectively. Besides, the viability increase in assay [3] was -1.36%. Moreover, the viability in assay [4] is 91.7%; in assay [5] it was 98.2%. Further, the inhibition in assay [6] is 0.635%. Besides, the RAM network inhibition in assay [7] is 4.17%.

For the molecule `CCC(C)NC(=O)c1cc(-c2ccccc2O)on1` (stereo unspecified), the growth inhibition was -10.7% in assay [1] and -4.76% in assay [2]. Besides, the viability increase in assay [3] was -1.23%. Further, the viability is 94% in assay [4] and 86.2% in assay [5]. The inhibition in assay [6] is 1.73%. Moreover, the RAM network inhibition in assay [7] is 2.61%.

Consider `CCOc1ccc(NC(=O)N2CCC(n3c(=O)[nH]c4ccccc43)CC2)cc1`, for which the growth inhibition in assay [1] was -13.3%; in assay [2] it was -22%. Also, the viability increase in assay [3] was 6.11%. The viability in assay [4] was 83.2%; in assay [5] it was 84.2%. The inhibition in assay [6] was 1.9%. Moreover, in assay [7], the RAM network inhibition was 2.37%.

Turning to `Cc1ccc(C)c(N2CCN(C(=O)c3cc4ccccc4oc3=O)CC2)c1`, the results for the growth inhibition in assay [1] and in assay [2] were -11.6% and -15.9%, respectively. Moreover, the viability increase in assay [3] was 1.72%. Also, the viability in assay [4] was 100%; in assay [5], 95.5%. For the same molecule, the inhibition in assay [6] is 1.18%. For the same molecule, in assay [7], the RAM network inhibition was 3.38%.

Regarding `CCOC(=O)c1c(NC(=O)c2cccs2)sc2c1CCCC2`, the values for the growth inhibition in assay [1] and in assay [2] were -6.96% and -21.1%, respectively. Further, the viability increase in assay [3] is -4.82%. Also, the viability in assay [4] is 101%; in assay [5] it was 83.5%. In addition, the inhibition in assay [6] is 3.56%. Also, the RAM network inhibition in assay [7] is 8%.

Consider `CCOC(=O)C1CCN(CC(O)COc2ccc(C(C)(C)CC)cc2)CC1` (stereo unspecified), for which the growth inhibition in assay [1] is -14%; in assay [2], -10.4%. For the same molecule, the viability increase in assay [3] is -4.71%. The results for the viability in assay [4] and in assay [5] were 65.6% and 73.5%, respectively. Further, the inhibition in assay [6] was -0.58%. The RAM network inhibition in assay [7] is 0.78%.

In the case of `CN(CC(=O)NC1CCCCCCC1)S(=O)(=O)c1cccc2cccnc12`, the growth inhibition in assay [1] was 0.055%; in assay [2], 0.405%. For the same molecule, the viability increase in assay [3] is -1.32%. Moreover, the viability in assay [4] is 93.2%; in assay [5] it was 87.1%. In assay [6], the inhibition is 1.26%. Also, the RAM network inhibition in assay [7] is 2.33%.

With `O=C(O)c1cc(S(=O)(=O)Nc2ccc3c(c2)OCCO3)c(Cl)cc1Cl`, the growth inhibition in assay [1] is -5.69%; in assay [2], 3.62%. Moreover, in assay [3], the viability increase is -1.04%. The viability in assay [4] is 95.1%; in assay [5] it was 88.4%. Also, in assay [6], the inhibition was 2.01%. Moreover, in assay [7], the RAM network inhibition was -0.21%.

Consider `CC1CCN(c2nc(-c3ccco3)c3c(c2C#N)CC(C)(C)OC3)CC1`, for which the results for the growth inhibition in assay [1] and in assay [2] were -15% and -3.74%, respectively. Moreover, the viability increase in assay [3] was -6.85%. Also, the viability in assay [4] was 90.8%; in assay [5], 89.6%. Moreover, in assay [6], the inhibition was 0.175%. Moreover, the RAM network inhibition in assay [7] is 0.92%.

As to `Cc1cc(NC(=O)CSc2nnc(Cc3cccn3C)n2CCc2ccccc2)no1`, the growth inhibition in assay [1] is 6.44%; in assay [2], 14.2%. Moreover, in assay [3], the viability increase was -2.85%. Besides, the viability in assay [4] is 93.2%; in assay [5] it was 89.4%. In assay [6], the inhibition was 0.955%. Moreover, the RAM network inhibition in assay [7] was 7.83%.

For `CC(CCc1ccccc1)NC(=O)C1CCN(c2nnc(-n3cccc3)s2)CC1` (stereo unspecified), the growth inhibition in assay [1] was -2.63%; in assay [2], -7.45%. In addition, in assay [3], the viability increase is -0.45%. The viability was 95.9% in assay [4] and 88.5% in assay [5]. Besides, the inhibition in assay [6] is 4.55%. The RAM network inhibition in assay [7] was 4.94%.

Turning to `Cn1c2ccc(Cl)cc2c2nc3ccccc3nc21`, the growth inhibition in assay [1] is -12.8%; in assay [2], -4%. Besides, the viability increase in assay [3] was -5.07%. Further, the viability in assay [4] was 74.7%; in assay [5] it was 76.6%. Also, the inhibition in assay [6] is 7.62% (active). Moreover, the RAM network inhibition in assay [7] was 12.6%.

Turning to `O=C(CC(c1ccccc1)c1ccccc1)NCCO`, the growth inhibition was -6.53% in assay [1] and -4.9% in assay [2]. Further, the viability increase in assay [3] is 0.49%. Moreover, the viability in assay [4] was 100%; in assay [5], 96.1%. The inhibition in assay [6] is 2.24%. Further, the RAM network inhibition in assay [7] was 5.36%.

In the case of `Cc1ccc(/C(O)=C2/C(=O)C(=O)N(CCN3CCOCC3)C2c2cccnc2)cc1` (stereo unspecified), the values for the growth inhibition in assay [1] and in assay [2] were 6.32% and 4.34%, respectively. For the same molecule, the viability increase in assay [3] was 0.49%. In addition, the viability in assay [4] is 93.5%; in assay [5], 102%. For the same molecule, the inhibition in assay [6] was -0.11%. The RAM network inhibition in assay [7] is 0.7%.

In the case of `COc1ccccc1NC(=O)CSc1nnc(C)o1`, the growth inhibition is -7.09% in assay [1] and -9.04% in assay [2]. For the same molecule, the viability increase in assay [3] is -1.19%. Moreover, the values for the viability in assay [4] and in assay [5] were 101% and 102%, respectively. Besides, the inhibition in assay [6] is 2.02%. Also, the RAM network inhibition in assay [7] is 2.69%.

`Cc1ccc(-c2nc(CS(=O)CC(=O)NCc3ccccc3)c(C)o2)cc1` (stereo unspecified): the growth inhibition was 2.69% in assay [1] and -1.83% in assay [2]. The viability increase in assay [3] is -2.84%. Further, the viability in assay [4] is 98.2%; in assay [5] it was 89.5%. Also, in assay [6], the inhibition is 0.175%. Also, the RAM network inhibition in assay [7] was 6.78%.

As for `COc1ccc(S(=O)(=O)Cc2ccc(C(=O)N3CCC(C(N)=O)CC3)o2)cc1`, the results for the growth inhibition in assay [1] and in assay [2] were -3.35% and 0.07%, respectively. For the same molecule, the viability increase in assay [3] was -0.31%. For the same molecule, the viability is 76% in assay [4] and 93.5% in assay [5]. In assay [6], the inhibition is 2.22%. Moreover, the RAM network inhibition in assay [7] was 4.37%.
